Experimental findings from ChEMBL document CHEMBL1138835, “Inhibitors of multiple mutants of Plasmodium falciparum dihydrofolate reductase and their antimalarial activities” (J Med Chem, 2004) are described below.

Molecules are shown by their SMILES. A value given as a limit tells only on which side of the number the result lay.

Assay [1] addresses Bifunctional dihydrofolate reductase-thymidylate synthase (Plasmodium falciparum K1, UniProt P13922, C59R/I164L/S108N). Kind of assay: Binding affinity towards mutant dihydrofolate reductase (C59R+S108N+I164L DHFR) of Plasmodium falciparum.
Assay [2] has as its system KB. The experiment in a line: Relative antiplasmodial activity to cytotoxicity in Plasmodium falciparum V1/S infected KB cells. The assay is classed as functional.
The test system of assay [3] is Bifunctional dihydrofolate reductase-thymidylate synthase (Plasmodium falciparum K1), P13922 [UNDEFINED MUTATION]. The experiment in a line: Ratio of binding affinity for mutant (C59R+S108N+I164L) to that of wild type dihydrofolate reductase. The method in brief:
(§1)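 Each ratio is Ki for the mutant PfDHFR divided by Ki for wild-type PfDHFR. The recombinant enzymes were expressed in E. coli BL21(DE3)pLysS and purified on methotrexate-Sepharose. Ki was derived assuming inhibitors compete with substrate binding.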

The test system of assay [4] is Vero. Kind of assay: Relative antiplasmodial activity to cytotoxicity in Plasmodium falciparum Csl-2 infected Vero cells. The class given is functional.
The test system of assay [5] is Vero. Kind of assay: Relative antiplasmodial activity to cytotoxicity in Plasmodium falciparum V1/S infected Vero cells. The assay is classed as functional.
Assay [6] addresses Bifunctional dihydrofolate reductase-thymidylate synthase (Plasmodium falciparum K1) (UniProt P13922). Kind of assay: Ratio of binding affinity for mutant (N51I+C59R+S108N) to that of wild type dihydrofolate reductase. The method in brief:
as §1

The test system of assay [7] is Bifunctional dihydrofolate reductase-thymidylate synthase (Plasmodium falciparum K1), P13922 [UNDEFINED MUTATION]. Kind of assay: Ratio of binding affinity for mutant (N51I+C59R+S108N+I164L) to that of wild type dihydrofolate reductase. The method in brief: as §1
Chain of Bifunctional dihydrofolate reductase-thymidylate synthase (Plasmodium falciparum K1), P13922 [UNDEFINED MUTATION] (P13922 whole entry, looked up, stated change not applied): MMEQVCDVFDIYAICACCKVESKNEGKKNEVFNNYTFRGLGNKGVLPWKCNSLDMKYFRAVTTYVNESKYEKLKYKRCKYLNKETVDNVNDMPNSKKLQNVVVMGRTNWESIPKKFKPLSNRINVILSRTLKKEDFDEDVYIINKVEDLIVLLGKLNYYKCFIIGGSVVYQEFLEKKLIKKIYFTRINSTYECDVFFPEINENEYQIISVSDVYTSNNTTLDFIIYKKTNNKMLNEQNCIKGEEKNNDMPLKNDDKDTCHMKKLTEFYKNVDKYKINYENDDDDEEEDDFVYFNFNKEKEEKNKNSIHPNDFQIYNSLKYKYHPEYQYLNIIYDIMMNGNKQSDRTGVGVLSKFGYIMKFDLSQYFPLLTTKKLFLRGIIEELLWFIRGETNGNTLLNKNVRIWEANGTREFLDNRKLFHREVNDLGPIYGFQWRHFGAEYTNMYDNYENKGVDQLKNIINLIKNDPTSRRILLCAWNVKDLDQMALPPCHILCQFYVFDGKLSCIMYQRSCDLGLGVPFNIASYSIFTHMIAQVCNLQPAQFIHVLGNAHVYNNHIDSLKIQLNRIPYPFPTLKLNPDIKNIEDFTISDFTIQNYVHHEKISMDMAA
For assay [8], the system named is BC. The experiment in a line: In vitro cytotoxicity against BC cell line. Particulars: Homo sapiens.
Assay [9] relates to KB. The experiment in a line: Relative antiplasmodial activity to cytotoxicity in Plasmodium falciparum Csl-2 infected KB cells. The class given is functional.
In assay [10] the test system is BC. The experiment in a line: Relative antiplasmodial activity to cytotoxicity in Plasmodium falciparum TM4/8.2 infected BC cells. The assay is classed as functional.
In assay [11] the target is Bifunctional dihydrofolate reductase-thymidylate synthase (Plasmodium falciparum K1, UniProt P13922, C59R/N51I/S108N). The experiment in a line: Binding affinity towards mutant dihydrofolate reductase (N51I+C59R+S108N DHFR) of Plasmodium falciparum.
Chain of Bifunctional dihydrofolate reductase-thymidylate synthase (Plasmodium falciparum K1, UniProt P13922, C59R/N51I/S108N) (P13922 whole entry, looked up, stated change not applied): as above
In assay [12] the test system is KB. The experiment in a line: Relative antiplasmodial activity to cytotoxicity in Plasmodium falciparum TM4/8.2 infected KB cells. The assay is classed as functional.
The subject of assay [13] is BC. The experiment in a line: Relative antiplasmodial activity to cytotoxicity in Plasmodium falciparum Csl-2 infected BC cells. The class given is functional.
Assay [14] concerns Vero. The experiment in a line: Relative antiplasmodial activity to cytotoxicity in Plasmodium falciparum TM4/8.2 infected Vero cells. The class given is functional.
For assay [15], the system named is KB. Kind of assay: In vitro cytotoxicity against Plasmodium falciparum infected KB cell line. The assay is classed as functional, cell-based. The settings on record: Homo sapiens. The method in brief: (§2)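 Cytotoxicity (IC50, μM) run against three mammalian lines: Vero (African green monkey kidney fibroblasts), KB (human epidermoid carcinoma) and BC (human breast cancer). Testing followed the Skehan et al. protocol.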

Assay [16] concerns the target Bifunctional dihydrofolate reductase-thymidylate synthase (Plasmodium falciparum K1, UniProt P13922, C59R/I164L/N51I/S108N). The experiment in a line: Binding affinity towards mutant dihydrofolate reductase (N51I+C59R+S108N+I164L DHFR) of Plasmodium falciparum.
Assay [17] relates to Vero. Kind of assay: In vitro cytotoxicity against Plasmodium falciparum infected vero cell line. The class given is functional, cell-based. The settings on record: Chlorocebus sabaeus. The method in brief:
as §2

For assay [18], the target named is Bifunctional dihydrofolate reductase-thymidylate synthase (Plasmodium falciparum K1, UniProt P13922, A16V/S108T). Kind of assay: Binding affinity towards mutant dihydrofolate reductase (A16V+S108T DHFR) of Plasmodium falciparum.
Chain of Bifunctional dihydrofolate reductase-thymidylate synthase (Plasmodium falciparum K1, UniProt P13922, A16V/S108T) (P13922 whole entry, looked up, stated change not applied): as above
In assay [19] the test system is Bifunctional dihydrofolate reductase-thymidylate synthase (Plasmodium falciparum K1), P13922 [UNDEFINED MUTATION]. The experiment in a line: Ratio of binding affinity for mutant (A16V+S108T) to that of wild type dihydrofolate reductase. The method in brief: as §1

Chain of Bifunctional dihydrofolate reductase-thymidylate synthase (Plasmodium falciparum K1, UniProt P13922, C59R/I164L/N51I/S108N) (P13922 whole entry, looked up, stated change not applied): as above
Chain of Bifunctional dihydrofolate reductase-thymidylate synthase (Plasmodium falciparum K1) (P13922 whole entry, looked up): as the sequence (P13922 whole entry, looked up, stated change not applied) above
Chain of Bifunctional dihydrofolate reductase-thymidylate synthase (Plasmodium falciparum K1, UniProt P13922, C59R/I164L/S108N) (P13922 whole entry, looked up, stated change not applied): as above

Turning to `Nc1nc(N)c(-c2cccc(Cl)c2)c(CCCOC(=O)c2ccccc2)n1`, the values for the inhibitory constant (Ki) in assay [1], in [11] and in assay [16] were 0.8 nM, 0.8 nM and 3.6 nM, respectively. Moreover, the Safety ratio in the assay on KB [2] is recorded as 1.1; in the assay on Vero [4], 32.1; in the assay with Vero [5], 8.1; with KB [9] it was 4.4; with BC [10], 4.5; in the assay on KB [12] it was 4. The Safety ratio is 5 in the assay with BC [13] and 29 in the assay with Vero [14]. The values for the Ratio in assay [3], in assay [6] and in assay [7] were 0.5, 0.5 and 2.4, respectively. Also, the IC50 in the assay on BC [8] came to 9500 nM; with KB [15], 8400 nM; with Vero [17] it was 61000 nM.
Take `CC(=O)OCCCc1nc(N)nc(N)c1-c1ccccc1`: the figures for the Ki in assay [1], in assay [11] and in assay [16] were 18 nM, 5 nM and 237 nM, respectively. Further, the Ratio in [3] turned out to be 1.7; in [6] it was 0.5; in assay [7] it was 22.3.
As for `Nc1nc(N)c(-c2ccccc2)c(CCCO)n1`, the Ki was found to be 121 nM in assay [1], 58.5 nM in assay [11] and 549 nM in assay [16]. The Ratio is 1.4 in assay [3], 0.7 in assay [6] and 6.5 in assay [7].
As for `NC1=NC(c2cccc(Oc3ccccc3)c2)N(c2cccc(Cl)c2)C(N)=N1` (configuration not stated), the Ki in assay [1] came to 3 nM; in [18], 2.5 nM; in assay [11] it was 2.5 nM; in [16] it was 5.8 nM. The Safety ratio with KB [2] is 1.1; in the assay with Vero [4], above 14.7; in the assay on Vero [5] it was above 13.9; in the assay with KB [9] it was 1.2; in the assay with BC [10] it was 3.8; with KB [12] it was 1.8. Also, the Safety ratio is 2.5 in the assay on BC [13] and above 22.7 in the assay with Vero [14]. Also, the Ratio was 2.7 in assay [3], 2.3 in assay [6], 5.3 in assay [7] and 2.3 in assay [19]. For the same compound, the IC50 in the assay with BC [8] is 8400 nM; in the assay on KB [15] it was 4000 nM; in the assay with Vero [17], above 50000 nM.
Regarding `CCCOc1ccc(C2N=C(N)N=C(N)N2c2cccc(Cl)c2)cc1` (configuration not stated), the Ki in [1] was determined as 0.5 nM; in assay [18] it was 9.3 nM; in assay [11], 2.1 nM; in assay [16], 2.7 nM. Besides, the Safety ratio in the assay with KB [2] is listed as 2.1; with Vero [4] it was above 17.2; with Vero [5] it was above 17.2; in the assay with KB [9], 2.1; with BC [10], 120; in the assay on KB [12], 24. Also, the Safety ratio is 10.3 in the assay on BC [13] and above 200 in the assay on Vero [14]. For the same compound, the IC50 in the assay on BC [8] is 30000 nM; in the assay with KB [15], 6000 nM; in the assay on Vero [17] it was above 50000 nM.
Turning to `NC1=NC(c2cccc(OCc3ccccc3)c2)N(c2ccc(Cl)cc2)C(N)=N1` (configuration not stated), the Ki amounted to 771 nM in assay [1], 6.2 nM in assay [18], 220 nM in assay [11] and 638 nM in assay [16]. The Ratio in [3] is 1100; in assay [6], 315; in assay [7] it was 911; in assay [19], 8.9.
`CC(C)C1(C)N=C(N)N=C(N)N1c1ccc(Cl)cc1` (configuration not stated): the Ki is 4620 nM in assay [1], 44800 nM in assay [18], 1370 nM in assay [11] and above 10000 nM in assay [16]. Also, the Ratio in assay [3] was 127; in assay [6] it was 37.5; in assay [7], above 274; in [19], 1230.
On to `Nc1nc(N)c(-c2cccc(Cl)c2)c(CCCO)n1`, for which the Ki is 29 nM in [1], 2.3 nM in assay [11] and 57 nM in [16]. Moreover, the Safety ratio with KB [2] is 1.6; with Vero [4], 11.7; with Vero [5] it was 3.6; in the assay with KB [9], 5.3; with BC [10], 13.6; in the assay with KB [12] it was 9.2. Moreover, the Safety ratio came out at 7.9 in the assay with BC [13] and 20.3 in the assay with Vero [14]. Also, the figures for the Ratio in assay [3], in [6] and in assay [7] were 3.2, 0.25 and 6.1, respectively. For the same compound, the concentration for half-maximal inhibition (IC50) with BC [8] amounted to 15000 nM; with KB [15], 10100 nM; in the assay with Vero [17] it was 22300 nM.
For the compound `Nc1nc(N)c(-c2ccccc2)c(CCCOC(=O)c2ccccc2)n1`, the inhibition constant (Ki) in assay [1] turned out to be 2.7 nM; in assay [11] it was 0.7 nM; in assay [16], 14 nM. In addition, the Ratio in assay [3] was found to be 0.8; in assay [6] it was 0.2; in assay [7], 4.1.
As to `NC1=NC(c2ccccc2)N(c2ccc(Cl)cc2)C(N)=N1` (configuration not stated), the inhibition constant (Ki) in assay [1] was 1870 nM; in [11], 196 nM; in [16], 2440 nM.
Regarding `CC1(C)N=C(N)N=C(N)N1c1cccc(Cl)c1`, the IC50 with BC [8] worked out at 8900 nM; in the assay with KB [15], 4000 nM; in the assay with Vero [17], 49000 nM.
Consider `CCCCCCC1(C)N=C(N)N=C(N)N1c1ccc(Cl)cc1` (configuration not stated), for which the Ki in [1] is 41.8 nM; in assay [18], 955 nM; in [11], 11.3 nM; in assay [16], 69.2 nM. The Ratio stood at 69.6 in [3], 18.8 in assay [6], 115 in [7] and 1590 in assay [19].
Consider `CC(=O)OCCCc1nc(N)nc(N)c1-c1cccc(Cl)c1`, for which the values for the inhibition constant (Ki) in assay [1], in assay [11] and in [16] were 3.2 nM, 1.8 nM and 31.4 nM, respectively. Further, the Safety ratio with KB [2] came to 3.2; with Vero [4] it was 27.8; in the assay with Vero [5], 9.4; in the assay with KB [9] it was 9.4; with BC [10], 6.3; in the assay on KB [12], 10.6. Besides, the Safety ratio with BC [13] is 5.6; with Vero [14] it was 31.3. The Ratio in assay [3] was found to be 1; in assay [6] it was 0.6; in assay [7], 10.1. In addition, the IC50 was 10000 nM with BC [8], 17000 nM in the assay with KB [15] and 50000 nM in the assay with Vero [17].
Regarding `CCCC1(C)N=C(N)N=C(N)N1c1ccc(Cl)cc1` (configuration not stated), the Ki in assay [1] is 3650 nM; in [18], 9230 nM; in assay [11] it was 560 nM; in assay [16] it was 4430 nM. The Ratio came out at 1040 in [3], 160 in assay [6], 1270 in assay [7] and 2640 in [19].
For the compound `NC1=NC(c2cccc(Oc3ccccc3)c2)N(c2ccc(Cl)cc2)C(N)=N1` (configuration not stated), the Ki stood at 132 nM in assay [1], 2.7 nM in assay [18], 23.6 nM in assay [11] and 239 nM in assay [16]. Moreover, the Ratio is 264 in assay [3], 47.1 in assay [6], 478 in assay [7] and 5.4 in assay [19].
As to `Nc1nc(N)c(-c2cccc(Cl)c2)c(CCCOC(=O)OCc2ccccc2)n1`, the Ki in assay [1] turned out to be 0.8 nM; in assay [11], 1.1 nM; in assay [16], 3.6 nM. In addition, the Safety ratio in the assay with KB [2] was determined as 0.3; with Vero [4], 2.7; in the assay with Vero [5], 0.9; with KB [9], 0.8; in the assay with BC [10] it was 1.9; in the assay with KB [12], 0.8. In addition, the values for the Safety ratio in the assay with BC [13] and in the assay on Vero [14] were 1.9 and 2.7, respectively. Also, the Ratio in assay [3] turned out to be 0.7; in assay [6] it was 0.9; in assay [7], 3. For the same compound, the values for the half-maximal inhibitory concentration (IC50) in the assay on BC [8], in the assay on KB [15] and in the assay with Vero [17] were 3600 nM, 1600 nM and 5200 nM, respectively.
On to `CCc1nc(N)nc(N)c1-c1ccccc1`, for which the inhibition constant Ki turned out to be 25 nM in assay [1], 3 nM in [11] and 32 nM in [16].
Take `CC(C)C1(C)N=C(N)N=C(N)N1c1cccc(Cl)c1` (configuration not stated): the Ki in [1] is 213 nM; in assay [18], 2180 nM; in assay [11], 196 nM; in assay [16], 472 nM. Besides, the Ratio in assay [3] worked out at 8.4; in [6] it was 7.7; in [7], 18.1; in assay [19] it was 85.
